The source made the active and inactive calls. No cut-off for these calls is given here.
Key:
PA-1 = test: Cytotoxicity against human PA1 cells after 72 hrs by MTT assay; assay type: functional, cell-based; details: PA-1, 72 h
In short: (§1)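 5000–10,000 cells seeded per well and exposed for 72 h in a CO₂ incubator to five concentrations, the highest 10 µM (top soluble). MTT (125 µg) added for 3 h, then lysed with 10% SDS–0.01 N HCl for 1 h. Absorbance read at 540 nm. % cytotoxicity = (1 − (treated−blank)/control)×100.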

DU-145 = test: Cytotoxicity against human DU145 cells after 72 hrs by MTT assay; assay type: functional, cell-based; details: DU-145, 72 h; in short: as §1
KB = test: Cytotoxicity against human KB cells after 72 hrs by MTT assay; assay type: functional, cell-based; in short: as §1
SW-620 = test: Cytotoxicity against human SW620 cells after 72 hrs by MTT assay; assay type: functional, cell-based; details: SW-620, 72 h; in short: as §1
HBL-100 = test: Cytotoxicity against human HBL100 cells after 72 hrs by MTT assay; assay type: functional, cell-based; details: HBL-100, 72 h; in short: as §1
A549 = test: Cytotoxicity against human A549 cells after 72 hrs by MTT assay; assay type: functional, cell-based; details: A549, 72 h; in short: as §1
[1] = Cytotoxicity against human MIA PaCa cells after 72 hrs by MTT assay; assay type: functional, cell-based; in short: as §1
K562 = test: Cytotoxicity against human K562 cells after 72 hrs by MTT assay; assay type: functional, cell-based; details: K562, 72 h; in short: as §1
NIH3T3 (Mus musculus) = test: Cytotoxicity against mouse NIH3T3 cells after 72 hrs by MTT assay; details: NIH3T3, 72 h
[2] = Antiinflammatory activity assessed as inhibition of TNFalpha secretion in LPS-induced C57BL/6 mouse dendritic cells at 1 ug/mL after 24 hrs by ELISA; assay type: functional; details: C57BL/6, Dendritic cell
In short: (§2)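 DCs grown from femoral bone marrow of 8–12-week-old C57BL/6 mice in RPMI-1640 with 10% FBS and rmGM-CSF (20 ng/ml), 37 °C, 5% CO₂. Immature DCs stimulated with LPS (100 ng/ml) and exposed to compounds (0.001–10 µg/ml range) for 24 h. Cytokine in supernatant quantified by ELISA. % change = (B−A)/A×100, where A is LPS-stimulated DCs without compound.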

Dendritic cell [3] = test: Antiinflammatory activity assessed as inhibition of IP-10 secretion in LPS-induced C57BL/6 mouse dendritic cells after 24 hrs by ELISA; assay type: functional, cell-based; in short: as §2
Dendritic cell [4] = test: Myeloprotective activity assessed as stimulation of MIP1 secretion in mouse dendritic cells after 24 hrs by ELISA relative to basal level; assay type: functional, cell-based
In short: (§3)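 Murine bone-marrow-derived dendritic cells, not LPS-stimulated, incubated with compounds at 0.1 and 1 µg/ml for 24 h. MIP-1α, CCL22 and TNF-α in culture supernatants measured by ELISA. % change = (B−A)/A×100 against untreated DCs.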

Dendritic cell [5] = test: Myeloprotective activity assessed as inhibition of CCL22 secretion in mouse dendritic cells after 24 hrs by ELISA; assay type: functional, cell-based; in short: as §3
Dendritic cell [6] = test: Myeloprotective activity assessed as inhibition of TNFalpha secretion in mouse dendritic cells after 24 hrs by ELISA relative to basal level; assay type: functional, cell-based; in short: as §3
[7] = Antiinflammatory activity assessed as inhibition of IL1-beta secretion in LPS-induced C57BL/6 mouse dendritic cells after 24 hrs by ELISA; assay type: functional, Dendritic cell; in short: as §2

Row | SMILES | IC50 (PA-1) | IC50 (DU-145) | IC50 (KB) | IC50 (SW-620) | IC50 (HBL-100) | IC50 (A549) | IC50 [1] | IC50 (K562) | IC50 (NIH3T3 (Mus musculus)) | inhibition at 1 µg/mL [2] | Activity (Dendritic cell [3]) | Activity (Dendritic cell [4]) | Activity (Dendritic cell [5]) | Activity (Dendritic cell [6]) | Inhibition [7]
1 | C#CCn1cc(C(=O)NCCCOC(=O)[C@H]2CCCN2C(=O)OC(C)(C)C)c(=O)c2ccc(C)nc21 | > 10 µM | > 10 µM | 3.7 µM | > 10 µM | > 10 µM | > 10 µM | > 10 µM | > 10 µM | > 10 µM | – | – | – | – | – | –
2 | C#CCn1cc(C(=O)NCCCOC(=O)[C@@H](O)[C@@H](NC(=O)OC(C)(C)C)c2ccccc2)c(=O)c2ccc(Cl)nc21 | > 10 µM | > 10 µM | > 10 µM | 3 µM | > 10 µM | > 10 µM | > 10 µM | > 10 µM | 7.84 µM | > 50% | Active | – | – | – | –
3 | C#CCn1cc(C(=O)NCCCOC(=O)CNC(=O)OC(C)(C)C)c(=O)c2ccc(Cl)nc21 | – | – | – | – | – | – | – | – | – | > 50% | Active | Active | Active | Active | –
4 | C#CCn1cc(C(=O)N[C@@H](C)CCOC(=O)[C@H]2CCCN2C(=O)OC(C)(C)C)c(=O)c2ccc(Cl)nc21 | 5.2 µM | > 10 µM | 6.6 µM | 3.3 µM | 8.4 µM | > 10 µM | > 10 µM | > 10 µM | > 10 µM | – | – | – | – | – | –
5 | C#CCn1cc(C(=O)NCCCOC(=O)CNC(=O)OC(C)(C)C)c(=O)c2cccnc21 | 9 µM | > 10 µM | 7 µM | > 10 µM | > 10 µM | > 10 µM | > 10 µM | > 10 µM | > 10 µM | – | – | – | – | – | –
6 | C#CCn1cc(C(=O)NCCCOC(=O)[C@H]2OC(C)(C)N(C(=O)OC(C)(C)C)[C@@H]2c2ccccc2)c(=O)c2cccnc21 | – | – | – | – | – | – | – | – | – | – | – | – | – | – | >50%
7 | C#CCn1cc(C(=O)N[C@@H](C)CCOC(=O)[C@H](C)NC(=O)OC(C)(C)C)c(=O)c2ccc(Cl)nc21 | 4.9 µM | > 10 µM | 8.3 µM | > 10 µM | > 10 µM | > 10 µM | > 10 µM | > 10 µM | > 10 µM | – | – | – | – | – | –
8 | C#CCn1cc(C(=O)NCCCOC(=O)[C@H]2CCCN2C(=O)OC(C)(C)C)c(=O)c2ccc(Cl)nc21 | > 10 µM | > 10 µM | > 10 µM | > 10 µM | 3.7 µM | > 10 µM | 7.6 µM | > 10 µM | 8.4 µM | > 50% | Active | Active | Active | Active | –
9 | C#CCn1cc(C(=O)NCCCOC(=O)[C@@H](O)[C@@H](N)c2ccccc2)c(=O)c2ccc(Cl)nc21 | – | – | – | – | – | – | – | – | – | – | – | – | – | – | >50%
10 | C#CCn1cc(C(=O)NCCCOC(=O)[C@H](C)NC(=O)OC(C)(C)C)c(=O)c2ccc(Cl)nc21 | > 10 µM | > 10 µM | > 10 µM | > 10 µM | 5.4 µM | > 10 µM | > 10 µM | > 10 µM | 9.2 µM | – | – | Active | Active | Active | –
11 | C#CCn1cc(C(=O)NCCCOC(=O)[C@H]2OC(C)(C)N(C(=O)OC(C)(C)C)[C@@H]2c2ccccc2)c(=O)c2ccc(Cl)nc21 | 6 µM | > 10 µM | > 10 µM | 3.96 µM | 1.37 µM | > 10 µM | > 10 µM | > 10 µM | > 10 µM | > 50% | – | – | – | – | >50%

— ChEMBL document CHEMBL1140577, “Anticancer and anti-inflammatory activities of 1,8-naphthyridine-3-carboxamide derivatives” (Bioorg Med Chem Lett, 2007)
